ChEMBL document CHEMBL2346629, “Discovery and characterization of novel allosteric FAK inhibitors” (Eur J Med Chem, 2013)

Tests used:
[1] = biological target: Mitogen-activated protein kinase 8 (Homo sapiens) (UniProt P45983); assay: Inhibition of JNK1a1 (unknown origin) using [gamma-33P]ATP assessed as residual activity at 3 uM
Outline: (§1)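 Radiometric kinase profiling service covering 288 kinases (261 wild-type, 27 mutant). Inhibition was read as incorporation from [γ-³³P]ATP.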

[2] = biological target: Serine/threonine-protein kinase D3 (Homo sapiens) (UniProt O94806); assay: Inhibition of PRKD3 (unknown origin) using [gamma-33P]ATP assessed as residual activity at 3 uM
[3] = biological target: PAS domain-containing serine/threonine-protein kinase (Homo sapiens) (UniProt Q96RG2); assay: Inhibition of PASK (unknown origin) using [gamma-33P]ATP assessed as residual activity at 3 uM
[4] = biological target: Serine/threonine-protein kinase PAK 6 (Homo sapiens) (UniProt Q9NQU5); assay: Inhibition of PAK6 (unknown origin) using [gamma-33P]ATP assessed as residual activity at 3 uM
[5] = biological target: Ephrin type-B receptor 4 (Homo sapiens) (UniProt P54760); assay: Inhibition of EPHB4 (unknown origin) using [gamma-33P]ATP assessed as residual activity at 3 uM
Outline: (§2)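 Reaction Biology HotSpot radiometric profiling panel of 288 kinases (261 wild-type, 27 mutant). Kinase activity was read out by incorporation of [γ-33P]ATP.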

[6] = biological target: Beta-adrenergic receptor kinase 1 (Homo sapiens) (UniProt P25098); assay: Inhibition of GRK2 (unknown origin) using [gamma-33P]ATP assessed as residual activity at 3 uM; outline: as §1
[7] = biological target: Death-associated protein kinase 2 (Homo sapiens) (UniProt Q9UIK4); assay: Inhibition of DAPK2 (unknown origin) using [gamma-33P]ATP assessed as residual activity at 3 uM; outline: as §2
[8] = biological target: Tyrosine-protein kinase BTK (Homo sapiens) (UniProt Q06187); assay: Inhibition of BTK (unknown origin) using [gamma-33P]ATP assessed as residual activity at 3 uM
Outline: (§3)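 Radiometric profiling across 288 kinases (261 wild-type, 27 mutant), run as an outsourced service. Inhibition read out as [gamma-33P]ATP incorporation into substrate.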

[9] = biological target: Serine/threonine-protein kinase Nek1 (Homo sapiens) (UniProt Q96PY6); assay: Inhibition of NEK1 (unknown origin) using [gamma-33P]ATP assessed as residual activity at 3 uM
[10] = biological target: Casein kinase II subunit alpha (Homo sapiens) (UniProt P68400); assay: Inhibition of CK2a (unknown origin) using [gamma-33P]ATP assessed as residual activity at 3 uM; outline: as §2
[11] = biological target: Casein kinase I isoform gamma-1 (Homo sapiens) (UniProt Q9HCP0); assay: Inhibition of CK1g1(unknown origin) using [gamma-33P]ATP assessed as residual activity at 3 uM; outline: as §2
[12] = test system: Proto-oncogene tyrosine-protein kinase Src (Homo sapiens), P12931 [T341M]; assay: Inhibition of c-Src T341M mutant (unknown origin) using [gamma-33P]ATP assessed as residual activity at 3 uM
[13] = biological target: Macrophage-stimulating protein receptor (Homo sapiens) (UniProt Q04912); assay: Inhibition of RON (unknown origin) using [gamma-33P]ATP assessed as residual activity at 3 uM
[14] = biological target: Angiopoietin-1 receptor (Homo sapiens) (UniProt Q02763); assay: Inhibition of TIE2 (unknown origin) using [gamma-33P]ATP assessed as residual activity at 3 uM
[15] = biological target: Protein kinase C epsilon type (Homo sapiens) (UniProt Q02156); assay: Inhibition of PKCepsilon (unknown origin) using [gamma-33P]ATP assessed as residual activity at 3 uM
[16] = biological target: Serine/threonine-protein kinase BRSK2 (Homo sapiens) (UniProt Q8IWQ3); assay: Inhibition of BRSK2 (unknown origin) using [gamma-33P]ATP assessed as residual activity at 3 uM; outline: as §3
[17] = biological target: Ephrin type-B receptor 2 (Homo sapiens) (UniProt P29323); assay: Inhibition of EPHB2 (unknown origin) using [gamma-33P]ATP assessed as residual activity at 3 uM; outline: as §2
[18] = biological target: Serine/threonine-protein kinase N2 (Homo sapiens) (UniProt Q16513); assay: Inhibition of PKN2 (unknown origin) using [gamma-33P]ATP assessed as residual activity at 3 uM
[19] = biological target: Cyclin-dependent kinase 1/cyclin B1 (Homo sapiens) (UniProt P06493+P14635); assay: Inhibition of CDK1/cyclinB (unknown origin) using [gamma-33P]ATP assessed as residual activity at 3 uM; type: protein-complex assay; outline: as §3
[20] = biological target: Fibroblast growth factor receptor 3 (Homo sapiens) (UniProt P22607); assay: Inhibition of FGFR3 (unknown origin) using [gamma-33P]ATP assessed as residual activity at 3 uM; outline: as §2
[21] = test system: Epidermal growth factor receptor (Homo sapiens), P00533 [T790M]; assay: Inhibition of EGFR T790M mutant (unknown origin) using [gamma-33P]ATP assessed as residual activity at 3 uM; type: protein assay; outline: as §2
[22] = test system: Platelet-derived growth factor receptor alpha (Homo sapiens), P16234 [V561D]; assay: Inhibition of PDGFRa V561D mutant (unknown origin) using [gamma-33P]ATP assessed as residual activity at 3 uM
[23] = biological target: Rho-associated protein kinase 2 (Homo sapiens) (UniProt O75116); assay: Inhibition of ROCK2 (unknown origin) using [gamma-33P]ATP assessed as residual activity at 3 uM
[24] = biological target: Serine/threonine-protein kinase MRCK beta (Homo sapiens) (UniProt Q9Y5S2); assay: Inhibition of MRCKB (unknown origin) using [gamma-33P]ATP assessed as residual activity at 3 uM
[25] = biological target: Tyrosine-protein kinase Lyn (Homo sapiens) (UniProt P07948); assay: Inhibition of LYN-B (unknown origin) using [gamma-33P]ATP assessed as residual activity at 3 uM; outline: as §1
[26] = biological target: Serine/threonine-protein kinase WNK3 (Homo sapiens) (UniProt Q9BYP7); assay: Inhibition of WNK3 (unknown origin) using [gamma-33P]ATP assessed as residual activity at 3 uM
[27] = test system: Platelet-derived growth factor receptor alpha (Homo sapiens), P16234 [T674I]; assay: Inhibition of PDGFRa T674I mutant (unknown origin) using [gamma-33P]ATP assessed as residual activity at 3 uM
[28] = biological target: Serine/threonine-protein kinase D1 (Homo sapiens) (UniProt Q15139); assay: Inhibition of PKCmu (unknown origin) using [gamma-33P]ATP assessed as residual activity at 3 uM
[29] = biological target: Tyrosine-protein kinase SYK (Homo sapiens) (UniProt P43405); assay: Inhibition of SYK (unknown origin) using [gamma-33P]ATP assessed as residual activity at 3 uM
[30] = biological target: G protein-coupled receptor kinase 3 (Homo sapiens) (UniProt P35626); assay: Inhibition of GRK3 (unknown origin) using [gamma-33P]ATP assessed as residual activity at 3 uM; outline: as §1
[31] = biological target: Serine/threonine-protein kinase PLK2 (Homo sapiens) (UniProt Q9NYY3); assay: Inhibition of PLK2 (unknown origin) using [gamma-33P]ATP assessed as residual activity at 3 uM
[32] = biological target: Ephrin type-A receptor 7 (Homo sapiens) (UniProt Q15375); assay: Inhibition of EPHA7 (unknown origin) using [gamma-33P]ATP assessed as residual activity at 3 uM; outline: as §2

Sequence of Serine/threonine-protein kinase MRCK beta (Homo sapiens) (Q9Y5S2 whole entry): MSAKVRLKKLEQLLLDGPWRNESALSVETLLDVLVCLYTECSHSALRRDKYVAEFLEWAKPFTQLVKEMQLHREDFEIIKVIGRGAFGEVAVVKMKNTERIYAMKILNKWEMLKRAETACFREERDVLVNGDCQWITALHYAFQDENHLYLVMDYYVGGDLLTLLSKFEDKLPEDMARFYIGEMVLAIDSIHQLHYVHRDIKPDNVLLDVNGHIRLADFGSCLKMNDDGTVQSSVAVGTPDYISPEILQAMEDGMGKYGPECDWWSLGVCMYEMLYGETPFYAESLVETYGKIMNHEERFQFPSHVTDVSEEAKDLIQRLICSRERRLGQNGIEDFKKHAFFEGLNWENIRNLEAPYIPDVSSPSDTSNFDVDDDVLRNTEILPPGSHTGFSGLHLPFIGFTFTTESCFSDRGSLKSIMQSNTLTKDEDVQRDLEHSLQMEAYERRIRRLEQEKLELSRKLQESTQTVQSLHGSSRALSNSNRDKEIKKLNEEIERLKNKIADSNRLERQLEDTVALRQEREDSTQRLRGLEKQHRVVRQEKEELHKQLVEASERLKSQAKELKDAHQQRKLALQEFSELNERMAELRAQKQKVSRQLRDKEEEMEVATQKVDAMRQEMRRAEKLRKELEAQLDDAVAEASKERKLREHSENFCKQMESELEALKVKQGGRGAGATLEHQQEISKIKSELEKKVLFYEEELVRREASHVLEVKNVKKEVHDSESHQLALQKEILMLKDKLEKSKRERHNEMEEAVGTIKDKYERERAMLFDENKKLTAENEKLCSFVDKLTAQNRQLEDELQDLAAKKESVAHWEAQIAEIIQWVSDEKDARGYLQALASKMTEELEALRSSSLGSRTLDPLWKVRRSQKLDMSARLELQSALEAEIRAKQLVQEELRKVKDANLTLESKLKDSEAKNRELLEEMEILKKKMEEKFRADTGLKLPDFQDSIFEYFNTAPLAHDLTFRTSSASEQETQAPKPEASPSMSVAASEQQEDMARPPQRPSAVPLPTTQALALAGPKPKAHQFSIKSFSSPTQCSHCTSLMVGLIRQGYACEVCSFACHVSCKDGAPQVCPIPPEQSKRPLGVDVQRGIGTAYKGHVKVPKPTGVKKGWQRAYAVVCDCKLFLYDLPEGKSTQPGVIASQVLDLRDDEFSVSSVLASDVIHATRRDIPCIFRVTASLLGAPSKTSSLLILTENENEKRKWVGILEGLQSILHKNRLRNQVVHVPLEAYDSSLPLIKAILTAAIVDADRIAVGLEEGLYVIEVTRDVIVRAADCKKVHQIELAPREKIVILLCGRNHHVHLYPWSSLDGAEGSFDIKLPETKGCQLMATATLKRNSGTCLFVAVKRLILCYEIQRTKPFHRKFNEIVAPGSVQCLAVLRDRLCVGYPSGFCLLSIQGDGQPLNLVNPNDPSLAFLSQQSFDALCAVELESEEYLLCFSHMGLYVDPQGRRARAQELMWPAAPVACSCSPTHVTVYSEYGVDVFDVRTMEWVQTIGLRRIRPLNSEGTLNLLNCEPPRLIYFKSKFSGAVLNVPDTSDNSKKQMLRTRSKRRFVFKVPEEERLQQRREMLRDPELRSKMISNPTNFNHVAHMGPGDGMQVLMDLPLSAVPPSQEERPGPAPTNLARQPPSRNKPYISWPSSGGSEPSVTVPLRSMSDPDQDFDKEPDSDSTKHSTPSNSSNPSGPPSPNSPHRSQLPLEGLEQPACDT
Sequence of Protein kinase C epsilon type (Homo sapiens) (Q02156 whole entry): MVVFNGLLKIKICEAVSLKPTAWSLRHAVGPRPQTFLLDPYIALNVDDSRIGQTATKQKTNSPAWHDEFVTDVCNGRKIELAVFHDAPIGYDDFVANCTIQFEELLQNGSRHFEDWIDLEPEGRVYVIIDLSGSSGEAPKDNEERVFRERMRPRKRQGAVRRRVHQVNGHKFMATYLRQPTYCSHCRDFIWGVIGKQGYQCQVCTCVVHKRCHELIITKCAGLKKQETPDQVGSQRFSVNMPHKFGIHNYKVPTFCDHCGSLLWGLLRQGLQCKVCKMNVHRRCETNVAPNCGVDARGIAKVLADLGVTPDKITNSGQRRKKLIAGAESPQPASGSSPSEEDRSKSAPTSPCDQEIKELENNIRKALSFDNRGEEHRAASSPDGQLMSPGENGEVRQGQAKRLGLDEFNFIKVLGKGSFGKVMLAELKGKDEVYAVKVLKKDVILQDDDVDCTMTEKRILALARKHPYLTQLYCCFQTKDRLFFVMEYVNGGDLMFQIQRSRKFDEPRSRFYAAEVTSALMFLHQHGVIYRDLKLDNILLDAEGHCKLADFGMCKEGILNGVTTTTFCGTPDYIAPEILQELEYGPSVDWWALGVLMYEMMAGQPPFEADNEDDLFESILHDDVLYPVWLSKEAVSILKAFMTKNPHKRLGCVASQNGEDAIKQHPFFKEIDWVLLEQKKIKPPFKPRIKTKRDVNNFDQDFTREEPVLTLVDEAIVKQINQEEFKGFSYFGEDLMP
Sequence of Serine/threonine-protein kinase D3 (Homo sapiens) (O94806 whole entry, the tested form may be a part): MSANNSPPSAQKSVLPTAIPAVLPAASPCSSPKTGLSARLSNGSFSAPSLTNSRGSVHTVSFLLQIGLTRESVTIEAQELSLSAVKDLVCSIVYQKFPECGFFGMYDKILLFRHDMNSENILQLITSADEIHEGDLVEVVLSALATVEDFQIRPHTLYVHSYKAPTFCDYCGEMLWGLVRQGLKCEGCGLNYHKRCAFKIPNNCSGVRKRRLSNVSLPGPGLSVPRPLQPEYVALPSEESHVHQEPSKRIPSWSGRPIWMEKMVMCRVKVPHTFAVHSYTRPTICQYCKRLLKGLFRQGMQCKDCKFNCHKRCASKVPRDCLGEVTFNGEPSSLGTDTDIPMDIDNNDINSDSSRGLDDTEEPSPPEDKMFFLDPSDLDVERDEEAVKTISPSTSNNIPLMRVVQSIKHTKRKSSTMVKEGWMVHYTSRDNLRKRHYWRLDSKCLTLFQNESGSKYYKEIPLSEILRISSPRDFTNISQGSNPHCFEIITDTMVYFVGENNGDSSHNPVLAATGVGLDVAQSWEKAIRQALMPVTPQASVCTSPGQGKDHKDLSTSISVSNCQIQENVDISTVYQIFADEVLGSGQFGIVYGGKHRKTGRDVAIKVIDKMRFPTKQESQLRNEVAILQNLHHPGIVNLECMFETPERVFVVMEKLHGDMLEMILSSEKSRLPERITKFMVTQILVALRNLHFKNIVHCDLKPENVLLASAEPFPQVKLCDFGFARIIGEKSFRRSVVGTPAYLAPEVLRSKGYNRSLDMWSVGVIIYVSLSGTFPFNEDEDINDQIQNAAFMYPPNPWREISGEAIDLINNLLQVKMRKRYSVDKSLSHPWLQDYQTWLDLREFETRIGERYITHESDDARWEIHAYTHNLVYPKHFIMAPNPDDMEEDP
Sequence of Cyclin-dependent kinase 1/cyclin B1 (Homo sapiens) (P06493 whole entry, looked up): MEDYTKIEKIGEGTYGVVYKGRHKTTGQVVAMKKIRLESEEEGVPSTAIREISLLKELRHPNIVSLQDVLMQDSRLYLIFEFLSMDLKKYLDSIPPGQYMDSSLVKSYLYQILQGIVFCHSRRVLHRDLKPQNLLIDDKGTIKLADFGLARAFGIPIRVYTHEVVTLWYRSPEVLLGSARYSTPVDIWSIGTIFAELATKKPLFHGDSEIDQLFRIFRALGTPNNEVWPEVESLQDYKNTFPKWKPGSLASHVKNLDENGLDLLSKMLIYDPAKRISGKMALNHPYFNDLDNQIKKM
Sequence of Cyclin-dependent kinase 1/cyclin B1 (Homo sapiens) (P14635 whole entry, looked up): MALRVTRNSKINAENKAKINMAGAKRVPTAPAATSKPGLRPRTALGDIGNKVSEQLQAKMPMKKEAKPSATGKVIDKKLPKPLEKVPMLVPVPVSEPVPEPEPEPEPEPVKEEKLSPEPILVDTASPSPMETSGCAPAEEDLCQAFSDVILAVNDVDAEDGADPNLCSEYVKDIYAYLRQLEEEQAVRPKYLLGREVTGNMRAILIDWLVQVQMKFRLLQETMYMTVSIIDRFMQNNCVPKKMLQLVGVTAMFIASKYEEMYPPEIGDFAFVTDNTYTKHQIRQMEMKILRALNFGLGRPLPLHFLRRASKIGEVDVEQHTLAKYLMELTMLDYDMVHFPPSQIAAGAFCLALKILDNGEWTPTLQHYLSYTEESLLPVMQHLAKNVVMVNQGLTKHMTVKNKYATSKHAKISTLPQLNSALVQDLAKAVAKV
Sequence of Serine/threonine-protein kinase N2 (Homo sapiens) (Q16513 whole entry, looked up): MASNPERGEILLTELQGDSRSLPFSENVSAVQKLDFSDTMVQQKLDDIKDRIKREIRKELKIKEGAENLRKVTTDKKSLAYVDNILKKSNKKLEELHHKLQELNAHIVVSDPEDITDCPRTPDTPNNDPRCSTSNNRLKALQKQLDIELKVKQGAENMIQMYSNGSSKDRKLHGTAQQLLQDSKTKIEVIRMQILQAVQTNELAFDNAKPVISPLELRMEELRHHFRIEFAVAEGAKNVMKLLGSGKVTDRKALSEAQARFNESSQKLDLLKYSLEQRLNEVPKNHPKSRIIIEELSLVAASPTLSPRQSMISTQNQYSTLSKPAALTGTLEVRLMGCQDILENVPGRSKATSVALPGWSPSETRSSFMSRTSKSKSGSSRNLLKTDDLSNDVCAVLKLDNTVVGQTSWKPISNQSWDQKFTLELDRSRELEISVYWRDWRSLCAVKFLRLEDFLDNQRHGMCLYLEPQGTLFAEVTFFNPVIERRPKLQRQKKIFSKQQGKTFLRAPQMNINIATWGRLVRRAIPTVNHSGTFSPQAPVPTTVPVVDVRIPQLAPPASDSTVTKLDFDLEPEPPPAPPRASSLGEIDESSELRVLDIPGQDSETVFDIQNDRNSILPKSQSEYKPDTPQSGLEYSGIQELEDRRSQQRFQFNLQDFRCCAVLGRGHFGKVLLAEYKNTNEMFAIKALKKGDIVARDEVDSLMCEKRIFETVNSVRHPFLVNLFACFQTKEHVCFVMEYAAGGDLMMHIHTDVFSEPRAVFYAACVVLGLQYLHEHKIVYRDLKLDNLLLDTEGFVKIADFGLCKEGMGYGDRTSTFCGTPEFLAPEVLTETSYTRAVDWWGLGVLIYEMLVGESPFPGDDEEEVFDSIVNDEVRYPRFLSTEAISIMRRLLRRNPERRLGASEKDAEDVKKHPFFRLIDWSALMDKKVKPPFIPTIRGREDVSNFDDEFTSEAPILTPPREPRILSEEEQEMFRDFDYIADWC

Question: Which Activity [1] does the source give for `CCc1ccc(-c2ccc3c(c2)-c2[nH]ncc2S(=O)(=O)N3C)cc1` here?
Answer: 101%

Question: What about the Activity [2] of the same compound?
Answer: 91%

Question: What about the Activity [3] of the same compound?
Answer: 95%

Question: And the Activity [4]?
Answer: 97%

Question: And the Activity [5]?
Answer: 78%

Question: And the Activity [6]?
Answer: 98%

Question: And the Activity [7]?
Answer: 102%

Question: What about the Activity [8] of the same compound?
Answer: 95%

Question: What about the Activity [9] of the same compound?
Answer: 87%

Question: And the Activity [10]?
Answer: 89%

Question: What about the Activity [11] of the same compound?
Answer: 94%

Question: What about the Activity [12] of the same compound?
Answer: 77%

Question: What about the Activity [13] of the same compound?
Answer: 98%

Question: What about the Activity [14] of the same compound?
Answer: 91%

Question: What about the Activity [15] of the same compound?
Answer: 97%

Question: What about the Activity [16] of the same compound?
Answer: 93%

Question: What about the Activity [17] of the same compound?
Answer: 95%

Question: What about the Activity [18] of the same compound?
Answer: 91%

Question: What about the Activity [19] of the same compound?
Answer: 83%

Question: What about the Activity [20] of the same compound?
Answer: 91%

Question: And the Activity [21]?
Answer: 109%

Question: And the Activity [22]?
Answer: 81%

Question: What about the Activity [23] of the same compound?
Answer: 94%

Question: What about the Activity [24] of the same compound?
Answer: 101%

Question: What about the Activity [25] of the same compound?
Answer: 78%

Question: What about the Activity [26] of the same compound?
Answer: 106%

Question: What about the Activity [27] of the same compound?
Answer: 91%

Question: What about the Activity [28] of the same compound?
Answer: 93%

Question: And the Activity [29]?
Answer: 72%

Question: What about the Activity [30] of the same compound?
Answer: 93%

Question: And the Activity [31]?
Answer: 95%

Question: What about the Activity [32] of the same compound?
Answer: 93%
